Bioassay records (PubChem)
The list is not random: actives were taken first. Their share in the collection is about 1.5%.
CCR6 antag: antagonists of human CCR6 receptor; inhibition, % at 20 µM; P51684; AID 493098; 340,000 compounds, 0.49% hits; CHO-K1 CCR6 PathHunter beta-arrestin, luminescence, CCL20-stimulated;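 active = compounds whose inhibition of the agonist-driven luminescence signal at 20 µM reaches about 50%, limit read from the data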;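 also: cells stimulated with CCL20 at 14 nM final; plate controls were DMSO with CCL20 for no effect and DMSO without agonist for full effect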
APJ agonist: APJ receptor agonism; activation, % at 20 µM; CHO-K1 APJ PathHunter beta-arrestin, luminescence; 0% DMSO wells, 100% apelin; P35414; 330,000 compounds, 0.11% hits;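 active = activation more than six SD over the plate average, tested at 20 µM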;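 also: 0% = DMSO alone and 100% = apelin-13 at 10 nM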
Target sequence (P35414 whole entry, looked up): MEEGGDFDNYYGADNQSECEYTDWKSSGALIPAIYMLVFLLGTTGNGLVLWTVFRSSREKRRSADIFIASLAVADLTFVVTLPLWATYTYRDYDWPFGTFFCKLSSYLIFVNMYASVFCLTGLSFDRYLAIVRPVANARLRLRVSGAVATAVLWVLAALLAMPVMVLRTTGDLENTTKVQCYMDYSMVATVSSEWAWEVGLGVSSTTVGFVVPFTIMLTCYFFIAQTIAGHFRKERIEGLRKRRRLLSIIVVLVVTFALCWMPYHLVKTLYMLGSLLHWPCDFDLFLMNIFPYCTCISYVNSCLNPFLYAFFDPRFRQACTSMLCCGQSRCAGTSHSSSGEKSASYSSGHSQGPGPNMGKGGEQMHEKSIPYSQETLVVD
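Assay system – PathHunter CHO-K1 APJ (AGTRL-1) beta-arrestin reporter cells · Compound – one dose, 20 µM compound, 1% DMSO · Timing – compound 90 min 25 °C, reagent 1 h · Measured by – luminescence from split beta-galactosidase complementation, Galacton Star/Emerald II substrate · Measure – beta-arrestin recruitment to APJ as agonist activity, luminescent signal · Benchmarks – DMSO vs Apelin-13 10 nM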
EBI2 block: antagonists of human EBI2 receptor | P32249 | AID 651636 | inhibition, % at 5 µM | EBI2 beta-arrestin recruitment, luminescence, 7a,25-OHC stimulated | 360,000 compounds, 0.81% hits; in the data active = inhibition above about 38%;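 also: enzyme fragment complementation signal reports receptor beta-arrestin coupling in cells; 0% = agonist plus DMSO wells and 100% = wells without agonist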
APJ antagonist: APJ receptor antagonism | CHO-K1 APJ beta-arrestin complementation, luminescence | inhibition, % at 20 µM | 330,000 compounds, 0.32% hits | AID 2521;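 active = inhibition above about 40% at 20 µM, limit read from the data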;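 also: cells challenged with 10 nM apelin-13 agonist together with compound; plate controls were apelin-13 plus DMSO wells for no effect and DMSO wells lacking apelin-13 for full effect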
CXCR6 block: blocks human CXCR6 beta-arrestin recruitment. O00574. CHO-K1 PathHunter CXCR6 beta-arrestin, luminescence. inhibition, % at 20 µM. 360,000 compounds, 0.36% hits. AID 602244; in the data active = inhibition above about 34%, passing the limit was not always enough;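 also: antagonist mode with CXCL16 agonist at 10 nM final; 0% = 10 nM CXCL16 with DMSO and 100% = unstimulated wells without agonist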
APJ ag confirm: APJ receptor agonism confirmation; CHO-K1 APJ PathHunter beta-arrestin, luminescence; shares compounds with APJ agonist; AID 2764; 310 compounds, 10% hits; activation, % at 20 µM;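 active = activation above 40%, taking the highest of four retests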;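 also: plate controls were DMSO wells for no effect and apelin-13 at 10 nM for full effect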
An asterisk follows results filed as active; x = no result given.

SMILES	CCR6 antag	APJ agonist	EBI2 block	APJ antagonist	CXCR6 block	APJ ag confirm
CCNC(=O)C1(C)CCCN(C(=O)c2cc(-c3cccs3)oc2C)C1 (stereo not given)	x	x	-1	x	2	x
COc1cc(/C=N/Nc2nc(-c3ccc(S(=O)(=O)N(C)C)cc3)cs2)ccc1O	-17	21*	10	-70	-18	32
O=C(Nc1ccc(F)cc1)c1csc(Cc2ccccc2)n1	4	-4	-4	4	-1	x
Cc1ccc(-c2ccc(/C=C3\C(=O)ON=C3c3ccccc3)o2)c([N+](=O)[O-])c1	62*	16*	-1	-7	25	25
O=S(=O)(c1ccc(NC(=S)NCCc2ccccc2)cc1)N1CCOCC1	-4	0	10	-11	10	x
Cc1ccc2nc(/C(C#N)=C\c3ccc([N+](=O)[O-])o3)[nH]c2c1	-21	95*	37	-45	-1	13
CCC(C(=O)NCc1ccccc1)n1c(CSCCOc2ccccc2)nc2ccccc21 (stereo not given)	x	x	15	x	x	x
CCc1nc2ccc(C(=O)N3CCN(C(=O)c4ccco4)CC3)cn2c1N(CC)Cc1cccc(Br)c1	x	x	2	x	5	x
Cc1cccc(N2CCN(C(=O)Cn3sc4nc(C)cc(C)c4c3=O)CC2C)c1 (stereo not given)	72*	8	7	6	8	x
Cc1ccc(-c2nc3ccc(C)cn3c2CC2CCCCC2)cc1	x	x	0	x	5	x
COc1ccc(CN(C)C(=O)[C@H]2O[C@@H](n3ccc(N)nc3=O)[C@H](O)[C@@H]2O)cc1OC	x	x	-12	x	-6	x
CCOC(=O)C(=O)/C(C#N)=C/Nc1ccc(F)cc1	15	1	-12	-4	-3	x
Clc1cccc(Cl)c1CSc1nnc(-c2ccncc2)s1	-17	70*	-53	-18	-8	27
COc1ccc(/C(N)=N/OC(=O)c2cccc([N+](=O)[O-])c2C)cc1	-17	18*	12	-81	-19	18
COc1ccc(C2=CC(=O)C[C@H](c3ccc(F)cc3)C2)cc1F	20	-5	34	11	3	x
O=C(COC(=O)c1ccc2ncsc2c1)Nc1ccc(OC(F)(F)F)cc1	5	18*	-3	2	-4	13
Cc1ccc(S(=O)(=O)Nc2nc(-c3ccccc3)cs2)cc1	11	30*	4	8	10	55*
Cc1cccc(CSCCNC(=O)COc2ccc(Cl)cc2)c1	22	1	25	-3	-4	x
Cc1ccc(S(=O)(=O)N2C[C@@H](C)[C@]3(C2)[C@H](O)[C@H](OC(=O)Nc2cccs2)C[C@H]2C(=O)N(c4ccccc4)C(=O)[C@H]23)cc1	x	x	15	x	-8	x
Clc1ccc(CSc2nccn2Cc2ccccc2)cc1	26	-8	77*	-10	-10	x
COc1ccc(S(=O)(=O)N2CCN(C(=O)CCC3CCCC3)CC2)cc1	-2	8	3	3	1	x
COc1ccc(-c2ccc3c(c2)S(=O)(=O)c2cccc(C(=O)NC4CCCC4)c2C3=O)cc1OC	-3	9.0*	-21	1	3	11
COc1ccccc1-n1c(SC)nc(O)cc1=O	0	66*	-2	-70	0	88*
CCCCCCc1cc2cc(-c3nnc(-c4ccccc4O)o3)c(=O)oc2cc1O	-59	25*	-32	-75	-41	52*
CN1C(=CC=C2C=C(I)C(=O)C(I)=C2)C(C)(C)c2ccccc21	73*	x	16	x	45*	x
SMILES	CCR6 antag	APJ agonist	EBI2 block	APJ antagonist	CXCR6 block	APJ ag confirm
CN(c1ccccc1)S(=O)(=O)c1ccc(NC(=O)c2ccccc2)cc1	17	0	-9	-16	-3	x
COc1ccc(C2CC=C(C(C)=O)CN2S(=O)(=O)c2ccc(Cl)cc2)cc1 (stereo not given)	x	x	6	x	-6	x
CC(C)C#Cc1cnc2c(c1)C(=O)N([C@@H](C)CO)C[C@@H](C)[C@H](CN(C)Cc1cccc(F)c1)O2	x	x	-2	x	6	x
CCOC(=O)c1c(C)[nH]c(C(=O)OCC(=O)Nc2sccc2C(N)=O)c1C	-46	32*	-33	-46	-11	16
Cn1c(NCc2c[nH]c3ccccc23)nc2ccccc21	-11	22*	-37	-14	-9	25
Cc1cccc(C)c1NC(=O)NS(=O)(=O)c1ccccc1	x	x	-2	x	-1	x
Cc1ccc(NC(=O)C/C(N)=N/OC(=O)c2ccccc2)cc1	-30	11*	-7	-22	-13	16
COc1ccc(/C(N)=N/OC(=O)c2cccs2)cc1OC	-5	18*	-1	-72	-15	26
CCCN1CCCc2ccccc21	10	-7	-2	9	3	x
COc1ccc(CCN2CCC(Nc3nc4ccccc4n3Cc3ccc(F)cc3)CC2)cc1	4	32*	-2	18	1	17
CCOc1ccc2[nH]c(=O)c(CN(Cc3ccco3)C(CC)c3nnnn3Cc3ccccc3)cc2c1 (stereo not given)	13	76*	-5	0	7	9
N/C(=N/OC(=O)c1cccc([N+](=O)[O-])c1)c1cccc([N+](=O)[O-])c1	6	26*	4	-42	7	37
CCCCCCc1cc2cc(-c3nnc(-c4cc(OC)c(OC)c(OC)c4)o3)c(=O)oc2cc1O	-88	16*	x	-87	x	54*
CCCC(=O)N1CCN(c2ccc(NC(=O)c3cc4ccccc4o3)cc2Cl)CC1	6	30*	-73	-6	-12	10
O=C(Nc1ccc(N2CCN(C(=O)c3ccco3)CC2)c(Cl)c1)c1cc2ccccc2o1	-17	17*	-51	-45	-4	34
O=C(Nc1ccc(F)c(Cl)c1)C1Cc2c(-c3cccc(F)c3)ccnc2O1 (stereo not given)	x	x	-35	x	1	x
CN(C)CCCN(C(=O)c1ccc([N+](=O)[O-])s1)c1nc2cc3c(cc2s1)OCCO3	-9	131*	-14	-145	-10	38
COc1ccc(CC(=O)Nc2cccc(-c3nnc(-c4ccc(C)cc4)o3)c2)cc1OC	21	28*	-21	-14	14	24
O=C(/C=C/c1cccc(F)c1)Nc1cc(S(=O)(=O)N2CCOCC2)ccc1Cl	12	-1	13	5	-4	x
Cc1nc(CS(=O)(=O)c2ccccc2)cc(Sc2ccccc2Cl)n1	-8	-3	43	22	-3	x
CCOc1ccc(N=Nc2ccc(O)c3ncccc23)cc1	28	-9	28	25	-2	x
CC1(C)Cc2c(c(N3CCOCC3)nc3sc4c(NCc5ccccc5)nnnc4c23)CS1	20	-1	76*	20	6	x
COc1ccc(-c2nc3ccc(Br)cn3c2Cc2ccsc2)cc1OC	x	x	-10	x	-2	x
CCOc1ccc(Nc2nc(NCC3CCCO3)c3ccccc3n2)cc1 (stereo not given)	-3	13*	66*	-25	8	29
